Shown are actives, neighbours in structure and some others; about 1.1% of the full set was active somewhere.
hK5 inh: kallikrein 5 (human) inhibition | inhibition, % at 5 µM | Q9Y337 | recombinant hK5, fluorogenic AMC substrate cleavage | 210,000 tested, 0.59% active | AID 873;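 active = inhibition of 40% or more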
FXIa inh 1536: inhibitors of human coagulation factor XIa. P03951. purified FXIa, Boc-Glu-Ala-Arg-AMC fluorogenic substrate. inhibition, % at 5 µM. 220,000 tested, 0.14% active. AID 798;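 active = inhibition of at least 40%; inactive = inhibition below 40%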;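 note: fluorescence of freed AMC excited at 355 nm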
Target sequence (P03951 19-387 limits assumed): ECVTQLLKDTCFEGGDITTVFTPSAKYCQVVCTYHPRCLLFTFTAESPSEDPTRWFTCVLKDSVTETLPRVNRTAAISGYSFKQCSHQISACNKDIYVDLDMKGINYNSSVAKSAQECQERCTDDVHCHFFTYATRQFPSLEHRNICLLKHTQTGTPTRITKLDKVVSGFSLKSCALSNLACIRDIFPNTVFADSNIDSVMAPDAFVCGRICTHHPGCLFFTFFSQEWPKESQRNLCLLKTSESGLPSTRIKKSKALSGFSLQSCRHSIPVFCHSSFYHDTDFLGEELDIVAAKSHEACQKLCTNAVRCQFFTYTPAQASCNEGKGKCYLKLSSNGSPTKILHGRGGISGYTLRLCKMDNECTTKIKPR
Target sequence (P03951 388-625 limits assumed): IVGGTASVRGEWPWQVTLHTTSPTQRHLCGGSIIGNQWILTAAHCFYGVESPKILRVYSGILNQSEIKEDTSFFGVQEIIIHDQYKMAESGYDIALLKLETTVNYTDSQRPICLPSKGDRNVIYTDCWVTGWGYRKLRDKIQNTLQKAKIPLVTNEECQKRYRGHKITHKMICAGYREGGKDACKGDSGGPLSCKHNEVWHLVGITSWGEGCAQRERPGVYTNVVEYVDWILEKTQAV
FXIIa inh 1536: inhibitors of human coagulation factor XIIa; P00748; purified FXIIa, Boc-QGR-AMC fluorogenic substrate, 2 h; inhibition, % at 5 µM; 220,000 tested, 0.3% active; AID 800; in the data active = inhibition above about 40%
Furin inhibitor: blocks human furin protease activity. P09958. purified furin, fluorogenic substrate cleavage. inhibition, % at 20 µM or 30 µM. 220,000 tested, 0.061% active. AID 463115; in the data active = inhibition above about 25%
thrombin 1536: inhibitors of human thrombin. P00734. alpha-thrombin, Boc-VPR-AMC fluorogenic substrate cleavage. inhibition, % at 5 µM. 220,000 tested, 0.26% active. AID 1046;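 active = inhibition at or above 40%; inactive = inhibition below 40%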
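signal = AMC fluorescence, 355/460 nm | material = human alpha-thrombin enzyme | control set = enzyme without compound as high, wells lacking enzyme as low | times = reaction at room temperature | read-out basis = percent inhibition scaled between no-compound controls and no-enzyme blanks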
A number is an active result; - = inactive; . = no result shown.

SMILES	hK5 inh	FXIa inh 1536	FXIIa inh 1536	Furin inhibitor	thrombin 1536
O=C(Nc1ccccc1)c1cccc(N2C(=O)CCC2=O)c1	63.5	-	-	-	-
Cc1ccc(C)c2sc(N)nc12	-	-	-	-	-
CCC(=O)c1ccc2ncccc2c1	-	-	-	-	-
CCC(C)(C(=O)NC1CCCCC1)N(Cc1cccs1)C(=O)Cc1cccs1 (stereo unspecified)	-	-	-	-	-
CCCS(=O)(=O)N1CCN(Cc2ccc([N+](=O)[O-])cc2)CC1	-	-	-	-	-
CCCOc1ccc(OCCNC2CCCC2)cc1	74.3	-	-	-	-
COc1cc(Cl)c(S(=O)(=O)N2CC(C)OC(C)C2)cc1Cl (stereo unspecified)	54	-	-	-	-
CN(C)CCCNC(NC(=O)c1cccs1)C(Cl)(Cl)Cl (stereo unspecified)	-	-	-	-	-
O=C(O)c1ccc(NCc2nc3ccccc3n2Cc2ccccc2)cc1	-	-	101.4	-	-
COc1ccc2oc(C(=O)c3ccccc3)c(N)c2c1	49	-	-	-	-
O=C(O)CC1(CC(=O)NCc2ccc(C(F)(F)F)cc2)CCCCC1	-	-	-	-	-
O=C1CC(N2CCN(Cc3ccc(Cl)cc3)CC2)C(=O)N1CCc1ccccc1 (stereo unspecified)	-	-	40.8	-	-
CC(C)(C)NC(=O)NC(=O)CSc1nnc(-c2ccccc2F)n1N	-	-	-	-	-
CC(C)N1CCN(Cc2ccsc2)CC1CCO (stereo unspecified)	-	-	-	-	-
CC(C)(CC(=O)O)CC(=O)Nc1ccc(Oc2ccc(C(C)(C)C)cc2)nc1	-	-	-	-	-
Cc1cc(C)c(O)c(N)c1	-	-	-	-	-
O=c1[nH]c2ccccc2nc1-c1ccccc1	112	-	-	-	-
CCCCCOc1ccc(C2NC(=O)NC2=O)cc1 (stereo unspecified)	-	-	-	-	-
CC1CCN(c2ccc(NC(=O)c3cccnc3Cl)cc2)CC1	-	-	-	-	-
CC(C1CC2CCC1C2)N1CC(O)=C(c2nc3ccccc3[nH]2)C1=N (stereo unspecified)	-	-	48.9	-	-
Cc1cc(NC(=O)CSCC(=O)N(c2cccc(Cl)c2)C(C(=O)NC2CCCCC2)c2ccc(O)c(O)c2)no1 (stereo unspecified)	-	-	-	-	-
O=C(N/C(=C/c1cccc([N+](=O)[O-])c1)C(=O)N1CCCCCC1)c1cccs1	-	-	-	-	-
Cc1ccccc1N1CCN(c2ccc(NC(=O)C3CCCCC3C(=O)O)cc2)CC1 (stereo unspecified)	-	-	-	-	-
CC1(C)Cc2nc3oc4c(SCC(N)=O)ncnc4c3cc2CO1	-	-	-	-	-
O=C(CNCC1CCCO1)NCc1ccco1 (stereo unspecified)	-	-	-	-	-
SMILES	hK5 inh	FXIa inh 1536	FXIIa inh 1536	Furin inhibitor	thrombin 1536
CCOC(=O)c1c(NC(=O)CN2C(=O)NC(C)(c3ccc(Cl)cc3)C2=O)sc(C(=O)NC)c1C (stereo unspecified)	-	-	-	-	-
O=C(O)CC1(CC(=O)NCc2ccncc2)CCCCC1	-	-	41	-	-
COc1cc(Cl)c(C)cc1NC(=O)CSC	-	-	43	-	-
CCOC(=O)C(C(=O)NCC1CCCO1)C1CCCCC1 (stereo unspecified)	-	-	-	28.0	-
Cc1c(C#N)c(O)n(CCO)c(=O)c1N=Nc1ccc(S(N)(=O)=O)cc1	-	-	-	-	47
COc1ccc(C(=O)NC2CCN(C(=O)Nc3ccccc3Cl)CC2)cc1	-	-	-	-	.
Cc1nc2ccccc2c2c1C(=O)NC2=O	-	-	-	-	-
Cc1nc2ccccc2nc1OCc1ccc([N+](=O)[O-])cc1	-	-	-	-	-
Cc1nc(SCC(=O)NC(=O)NC(C)C)nc(C)c1C	50.1	-	-	-	-
Nc1c2c(nc3sc4c(c13)CCCC4)-c1ccccc1CC2	-	-	-	-	-
CC(C)(C)c1ccc(Oc2ccc(NC(=O)CCCC(=O)O)cn2)cc1	-	-	47.4	-	-
CC(C)c1ccc(NC(=O)COc2ccccn2)cc1	-	-	-	-	89
Cc1ccc(-c2nn(-c3ccccc3)cc2/C=N/NS(=O)(=O)c2ccccc2)cc1	-	-	45.3	-	-
C#CCOC(=O)Nc1cc(C)n(-c2ccccc2)n1	-	-	-	-	-
CCCc1nc2n[nH]c(N)c2c2c1CCC2	-	-	55.0	-	-
O=C(Nc1ccc(S(=O)(=O)Nc2ccccc2)cc1)c1ccc(CN2CCOCC2)cc1	-	-	-	-	-
Cc1cc(NC(=O)COC(=O)c2cccc(O)c2)no1	-	-	-	-	-
CN(C)c1ccc(C(=S)N2CCN(c3ccc([N+](=O)[O-])cc3)CC2)cc1	-	52	49	-	-
CCc1ccc(CN(C)CC(=O)Nc2ccc3c(c2)CCC3)cc1	-	-	-	-	-
Cc1cn(-c2ccccc2)c(C)c1/C=N\Nc1nc(N2CCOCC2)nc(N2CCOCC2)n1	-	-	-	-	-
CCC(C)(C(=O)NC1CCCCC1)N(Cc1ccco1)C(=O)c1ccccn1 (stereo unspecified)	-	-	54	-	-
Cc1sc2nc(N)sc2c1C	63	-	-	-	-
Cc1[nH]c2ccccc2c1C(=O)NS(=O)(=O)Nc1ccc(Cl)cc1	-	-	-	-	-
Cc1ccccc1NC(=S)NCc1ccco1	-	-	-	-	-
CCN1CCN(C(=O)CN(c2ccc(F)c(Cl)c2)S(C)(=O)=O)CC1	-	-	-	-	-
SMILES	hK5 inh	FXIa inh 1536	FXIIa inh 1536	Furin inhibitor	thrombin 1536
COc1cc(C(=O)NCC(=O)OCn2nnc3ccccc3c2=O)cc(OC)c1OC	-	40.3	-	-	-
Cc1ccc(CCNC(=O)C2CCCN(C(=O)c3cc4sccc4n3C)C2)cc1 (stereo unspecified)	47	-	-	-	-
Cn1c(C(=O)N2CCCC(C(=O)NCCc3ccccc3)C2)cc2sccc21 (stereo unspecified)	-	-	-	-	-
O=C(c1cccc2nc3ccccc3nc12)N1CCOCC1	-	-	-	-	-
CC1Cn2c(nnc2-c2cc3ccccc3cc2O)S1 (stereo unspecified)	44	-	-	-	-
CC(C)CCNC(=O)NC(=O)CSc1nnc(-c2ccccc2F)n1N	76	-	-	-	-
O=C(Nc1ccc(Cl)c(C(F)(F)F)c1)N1CCCC(O)C1 (stereo unspecified)	-	-	42	-	-
CCOc1ccccc1NC(=O)CN1C(=O)COc2ccc(Cl)cc21	43	-	-	-	-
CCOc1ccccc1NC(=S)NCc1ccco1	45	-	-	-	-
Cc1ccc(S(=O)(=O)N(CC(=O)NCCC2=CCCCC2)Cc2ccccc2)cc1	-	-	42.0	-	-
c1csc(CSc2nc3ccccc3s2)c1	-	-	-	-	-

Assay outcomes: PubChem BioAssay, several laboratories
